What was measured:
[1] = Stability in phosphate buffer saline pH 7.4; format: physicochemical; details: PBS pH 7.4 with 2% DMSO, 196 μM conjugate, 37 °C, 0-24 h, HPLC, n = 3
Procedure, shortened: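 Conjugate in PBS pH 7.4 with 2% DMSO, 196 μM final, held at 37 °C. Aliquots were withdrawn at time points over 0–24 h and analysed by HPLC. Results were plotted as areas of intact conjugate and of released free drug over time (n = 3).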

[2] = Control incubation in enzyme-free reaction buffer pH 6.0; format: physicochemical; details: enzyme free buffer pH 6.0, 37 °C, 24 h, 183 μM conjugate, RP-HPLC, n = 3
Procedure, shortened: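 Enzyme-free control run alongside the cathepsin B cleavage assay. Reaction buffer was 150 mM sodium acetate, 12 mM EDTA and 24 mM DTT, pH 6.0. Conjugate was added from a DMSO stock to 183 μM final and incubated at 37 °C. Aliquots were taken over 0–24 h for RP-HPLC. Peak areas at the retention times of pure drug and conjugate tracked conjugate loss and free drug appearance.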

U87MG cells = assay: XTT cytotoxicity assay; format: cell-based, Human; details: for cytotoxicity on U87MG cells at 24 h: XTT assay, 24 h exposure, 5-160 nM, n = 4
Procedure, shortened: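 U87MG cells were kept in EMEM with 10% FBS and 1% penicillin–streptomycin at 37 °C, 5% CO2. Cells were seeded at 1 × 10^4/well and treated after 24 h with 5–160 nM test compound at 37 °C. At 24 and 72 h, XTT with electron coupling reagent was added for 3 h, then A450 was read. Values were normalized to untreated cells. Controls were 0.05% DMSO and medium. Mean ± SD, n = 4. IC50 from concentration–response curve fit.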

[3] = system: U87MG cells with transferrin receptors blocked by excess T7-PEG4-N3; assay: T7 competition assay: transferrin receptor blocking studies; format: cell-based; details: Homo sapiens, U-87 MG, read-out: IC50 at 72 h in TfR-blocked U87MG cells
Procedure, shortened: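 U87MG cells were seeded at 1 × 10^4/well and grown 24 h. Medium was replaced with medium containing a 10-fold molar excess of azido-PEG4-T7 peptide relative to conjugate for 1 h. Cells were then exposed to 5–160 nM test compound. Controls were medium, 0.05% DMSO and peptide alone. XTT read-out at 72 h, A450 relative to controls, n = 4. IC50 from concentration–response curve fit.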

[4] = cited from earlier work
TfR = details: cited from earlier work

Compound	stability in phosphate-buffered saline [1]	release of free SN-38 in enzyme free buffer [2]	cytotoxicity on U87MG cells at 24 h (U87MG cells)	IC50 [3]	potency compared to irinotecan [4]	IC50 (U87MG cells; Homo sapiens, U-87 MG, 72 h, read-out: IC50 on U87MG cells at 72 h)	binding affinity for TfR relative to Tf (TfR)
CCc1c2c(nc3ccc(OCc4ccc(NC(=O)[C@H](C)NC(=O)[C@@H](NC(=O)CCCCCNC(=O)COCCOCCOCCNC(=O)CCCCC(=O)N5Cc6ccccc6-c6c(nnn6CCOCCOCCOCCOCCC(=O)N[C@@H](Cc6c[nH]cn6)C(=O)N[C@@H](C)C(=O)N[C@H](C(=O)N[C@@H](Cc6ccc(O)cc6)C(=O)N6CCC[C@H]6C(=O)N[C@@H](CCCNC(=N)N)C(=O)N[C@@H](Cc6c[nH]cn6)C(=O)O)[C@@H](C)CC)-c6ccccc65)C(C)C)cc4)cc13)-c1cc3c(c(=O)n1C2)COC(=O)[C@]3(O)CC [Compound T7-SN-38]	very minimal decomposition or cleavage	No free SN-38 was observed	did not exert pronounced cytotoxicity	–	–	–	–
CCc1c2c(nc3ccc(O)cc13)-c1cc3c(c(=O)n1C2)COC(=O)[C@]3(O)CC [SN-38, 7-Ethyl-10-hydroxycamptothecin]	–	–	did not exert pronounced cytotoxicity	27.6 nM	100–1000 times	26.4 nM	–
His-Ala-Ile-Tyr-Pro-Arg-His [T7 peptide]	–	–	–	–	–	–	comparable to that of Tf
